Results on 35 molecules are retold here after ChEMBL document CHEMBL1949493, “Discovery of s-nitrosoglutathione reductase inhibitors: potential agents for the treatment of asthma and other inflammatory diseases” (ACS Med Chem Lett, 2011).

Activity calls are given as the source filed them. No cut-off for these calls is given here.

Data set [1] is described as follows: Inhibition of S-nitrosoglutathione reductase expressed in Escherichia coli using GSNO as substrate measured for 3 mins by spectrophotometry.
The species named for another data set is Rattus norvegicus. The experiment in a line: Antihypertensive activity in rat DAHL/S model assessed as reduction in high dietary salt-induced hypertension.
Data set [2] is described as follows: Toxicity in iv dosed CD-1 mouse administered qd for 4 days measured on day 5. It is filed as organism-based. The conditions noted are these: in vivo. In a few lines: (§1)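 Read-out was the no observable adverse effect level (NOAEL) in mg/kg/day.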
Data set [3] deals with Mus musculus. Briefly: Antiasthmatic activity in ovalbumin-sensitized BALB/c mouse assessed as inhibition of methacholine-induced bronchoconstriction at 0.0005 to 30 mg/kg, iv administered from 30 mins to 48 hrs prior to assessment by whole body plethysmography.
The test system of data set [4] is Mus musculus. Briefly: Antiasthmatic activity in C57B1/6 mouse COPD model assessed as inhibition of porcine pancreatic elastase-induced emphysema at 0.1 to 10 mg/kg, po after 7 to 14 days by light microscopy. In kind it is functional, organism-based.
In data set [5] the test system is Mus musculus. Briefly: Antiinflammatory activity in C57B1/6 mouse IBD model assessed as inhibition of DSS-induced inflammatory response at 10 mg/kg, iv or po administered for 10 days from 2 days prior to and up to 2 days post DSS-challenge. Set-up: dose 10 mg/kg. It is filed as functional, organism-based. In a few lines:
(§2)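 Mouse model of DSS-induced IBD. Dosing was oral or IV at 1 and 10 mg/kg/day for 10 days.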

The test system of data set [6] is Mus musculus. Briefly: Antiinflammatory activity in C57B1/6 mouse IBD model assessed as inhibition of DSS-induced inflammatory response at 1 mg/kg, iv or po administered for 10 days from 2 days prior to and up to 2 days post DSS-challenge. It is filed as functional, organism-based. Set-up: dose 1 mg/kg. An outline of the steps:
as §2

Data set [7] is described as follows: Oral bioavailability in BALB/c mouse at 10 mg/kg. The conditions noted are these: in vivo. It is filed as ADME, organism-based.
The subject of data set [8] is Mus musculus. Briefly: Antiasthmatic activity in ovalbumin-sensitized BALB/c mouse assessed as inhibition of ovalbumin-induced easonophil infiltration into lungs at 0.0005 to 30 mg/kg, iv administered from 30 mins to 72 hrs prior to assesment by light microscopy. In kind it is functional, organism-based. In a few lines:
(§3)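 Ovalbumin-induced asthma model in mice, dosed by single IV administration. Read-out was eosinophil infiltration into the lungs.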

Data set [9] can be described thus: Plasma clearance in BALB/c mouse at 2 mg/kg, iv. It is filed as ADME, organism-based. The arrangement: dose 2 mg/kg, route intravenous.
The subject of data set [10] is Mus musculus. The experiment in a line: Antiasthmatic activity in ovalbumin-sensitized BALB/c mouse assessed as inhibition of ovalbumin-induced easonophil infiltration in lungs at >/= 0.0005 mg/kg, iv administered from 30 mins to 72 hrs prior to assessment by light microscopy. In kind it is functional, organism-based. The arrangement: dose 0.0005 mg/kg. An outline of the steps: as §3

In data set [11] the test system is Mus musculus. The experiment in a line: Antiasthmatic activity in ovalbumin-sensitized iv dosed BALB/c mouse assessed as inhibition of methacholine-induced bronchoconstriction administered from 30 mins to 48 hrs prior to metacholine-challenge by whole body plethysmography. It is filed as functional, organism-based.
The test system of data set [12] is Mus musculus. The experiment in a line: Antiasthmatic activity in ovalbumin-sensitized BALB/c mouse assessed as inhibition of methacholine-induced bronchoconstriction at >/= 0.01 mg/kg, iv administered from 30 mins to 48 hrs prior to metacholine-challenge by whole body plethysmography. In kind it is functional, organism-based. Set-up: dose 0.01 mg/kg.
Data set [13] concerns the target Voltage-gated inwardly rectifying potassium channel KCNH2 (Homo sapiens, UniProt Q12809). The experiment in a line: Inhibition of human ERG.
The subject of a further data set is Salmonella typhimurium. The experiment in a line: Mutagenic activity in Salmonella Typhimurium. The following applies: salmonella enterica subsp. enterica serovar typhimurium. It is filed as toxicity, organism-based.
The species entered for a further data set is Homo sapiens. Briefly: Inhibition of human recombinant delta2 opioid receptor at 10 uM by radioligand displacement assay. An outline of the steps:
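Off-target screen measuring percent inhibition of receptor radioligand binding, with test compound at 10 μM.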
(In general: Loss of bound radioactivity is the signal in a displacement assay; it reports binding, not function.)

Data set [14] concerns Mus musculus. Briefly: Antiasthmatic activity in ovalbumin-sensitized BALB/c mouse assessed as inhibition of methacholine-induced bronchoconstriction at >/= 0.01 mg/kg, iv administered prior to metacholine-challenge by whole body plethysmography. In kind it is functional, organism-based. Set-up: dose 0.01 mg/kg. The conditions noted are these: TDE = time-dependent effect.

The nature of data set [15]: Toxicity in po dosed CD-1 mouse administered qd for 4 days measured on day 5. It is filed as organism-based. The conditions noted are these: in vivo. An outline of the steps: as §1

Chain of Voltage-gated inwardly rectifying potassium channel KCNH2 (Q12809 whole entry): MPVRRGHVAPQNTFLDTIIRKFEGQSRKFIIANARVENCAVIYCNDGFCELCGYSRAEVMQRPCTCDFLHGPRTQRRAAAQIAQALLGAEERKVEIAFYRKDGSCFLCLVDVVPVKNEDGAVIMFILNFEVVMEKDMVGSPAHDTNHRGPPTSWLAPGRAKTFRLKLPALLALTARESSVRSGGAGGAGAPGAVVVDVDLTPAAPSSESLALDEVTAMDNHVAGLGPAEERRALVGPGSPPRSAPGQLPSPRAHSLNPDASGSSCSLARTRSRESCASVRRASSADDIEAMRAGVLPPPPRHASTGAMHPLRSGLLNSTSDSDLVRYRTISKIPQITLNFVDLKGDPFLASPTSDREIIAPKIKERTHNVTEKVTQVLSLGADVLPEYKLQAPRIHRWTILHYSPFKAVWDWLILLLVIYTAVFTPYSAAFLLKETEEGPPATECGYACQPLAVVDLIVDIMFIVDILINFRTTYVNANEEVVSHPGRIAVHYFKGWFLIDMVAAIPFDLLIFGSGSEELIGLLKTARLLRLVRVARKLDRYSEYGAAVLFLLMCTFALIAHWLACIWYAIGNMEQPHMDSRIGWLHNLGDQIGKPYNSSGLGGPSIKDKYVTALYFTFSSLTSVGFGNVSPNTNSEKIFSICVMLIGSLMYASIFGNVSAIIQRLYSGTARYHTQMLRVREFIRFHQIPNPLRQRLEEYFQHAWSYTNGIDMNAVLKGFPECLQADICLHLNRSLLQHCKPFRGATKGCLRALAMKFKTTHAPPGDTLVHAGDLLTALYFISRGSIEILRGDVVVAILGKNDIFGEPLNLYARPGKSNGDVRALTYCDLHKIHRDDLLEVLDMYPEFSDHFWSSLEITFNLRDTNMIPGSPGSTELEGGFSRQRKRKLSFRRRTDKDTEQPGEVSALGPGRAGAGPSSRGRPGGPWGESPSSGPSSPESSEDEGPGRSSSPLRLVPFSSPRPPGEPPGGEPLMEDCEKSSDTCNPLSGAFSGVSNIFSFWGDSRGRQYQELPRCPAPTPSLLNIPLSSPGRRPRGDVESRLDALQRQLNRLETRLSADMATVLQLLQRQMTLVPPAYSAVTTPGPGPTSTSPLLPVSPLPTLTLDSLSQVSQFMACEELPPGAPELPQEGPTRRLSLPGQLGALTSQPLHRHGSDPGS

One may read the IC50 as the concentration at which inhibition is half-maximal. Regarding `Cc1cc(C(N)=O)ccc1-n1c(CCC(=O)O)ccc1-c1ccc(Cl)cc1N(C)C`, the IC50 in data set [1] was 350 nM.

In [1], `CCOc1cc(Cl)ccc1-c1ccc(CCC(=O)O)n1-c1ccc(C(N)=O)cc1C` returned an IC50 of 170 nM.

`Cc1cc(C(N)=O)ccc1-n1c(CCC(=O)O)ccc1-c1ccc(C(N)=O)cc1` came in with a half-maximal inhibitory concentration (IC50) in data set [1] of 3920 nM.

For the molecule `Oc1ccc(-n2c(Cc3nnn[nH]3)ccc2-c2ccc(-n3ccnc3)cc2)cc1`, in data set [1], half-maximal inhibition (IC50) required 18 nM.

By NOAEL is commonly meant the highest tested level that showed no adverse finding. Broadly, the bioavailability is the share of a dose that reaches the circulation, judged against a reference dose that is usually intravenous. Broadly, the clearance is the volume of plasma or blood freed of the substance per unit of time. Low values mean inefficient removal, high ones efficient removal. As for `Cc1cc(C(N)=O)ccc1-n1c(CCC(=O)O)ccc1-c1ccc(Br)cc1`, the result in the data set filed under Rattus norvegicus, in the data set with Mus musculus [3], with Mus musculus [4], with Mus musculus [5], in the data set with Mus musculus [6] and in the data set with Mus musculus [8] was Active. Also, it took 160 nM to reach half-maximal inhibition in [1] (IC50). In data set [2], this molecule yielded an NOAEL at 96 h of 50 mg/kg. Also, the bioavailability in data set [7] amounted to 18%. In data set [9], this molecule returned a clearance of 21.4 mL/min/kg.

In turn, `COc1ccc(-c2ccc(CCc3nnn[nH]3)n2-c2ccc(C(N)=O)cc2C)cc1` came in with an IC50 in data set [1] of 1530 nM.

In the case of `Cc1cc(C(N)=O)ccc1-n1c(CCC(=O)O)ccc1-c1ccc(C(F)(F)F)cc1`, half-maximal inhibition in data set [1] (IC50) required 3990 nM.

As for `Oc1ccc(-n2c(CCc3nnn[nH]3)ccc2-c2ccc(-n3ccnc3)cc2)cc1`, the IC50 in [1] worked out at 300 nM.

On to `COc1ccc(-c2ccc(Cc3nnn[nH]3)n2-c2ccc(C(N)=O)cc2C)cc1`, for which the 50% inhibitory concentration (IC50) in [1] was 2910 nM.

Turning to `Cc1cc(C(N)=O)ccc1-n1c(CCC(=O)O)ccc1-c1ccc(Cl)cc1C(F)(F)F`, in [1], the IC50 was 330 nM.

As for `COc1ccc(-c2ccc(CCC(=O)O)n2-c2ccc(C(N)=O)cc2C)c(Cl)c1`, the IC50 in data set [1] turned out to be 200 nM.

In data set [1], `Cc1cc(C(N)=O)ccc1-n1c(CCc2nnn[nH]2)ccc1-c1ccc(Br)cc1` registered a half-inhibitory concentration (IC50) of 190 nM.

As to `COc1cc(Cl)ccc1-c1ccc(CCC(=O)O)n1-c1ccc(C(N)=O)cc1C`, the outcome in the data set filed under Rattus norvegicus, in the data set with Mus musculus [3], in the data set with Mus musculus [4], in the data set on Mus musculus [5], with Mus musculus [6] and in the data set with Mus musculus [8] was Active. Also, in data set [1], inhibition was half-maximal at 56 nM (IC50). In data set [7], the bioavailability was found to be 22.4%. Moreover, the clearance in data set [9] was 20.2 mL/min/kg.

Turning to `NC(=O)c1ccc(-n2c(CCC(=O)O)ccc2-c2ccccc2)cc1`, the half-maximal inhibitory concentration (IC50) in [1] came out at 570 nM. For the same molecule, the bioavailability in data set [7] worked out at 86.5%. In [9], this molecule showed a clearance of 8.9 mL/min/kg.

In [1], `Cc1cc(C(N)=O)ccc1-n1c(CCC(=O)O)ccc1-c1ccc(Cl)cc1` yielded a concentration for half-maximal inhibition (IC50) of 120 nM. Further, in data set [7], the bioavailability is 20.7%. For the same molecule, in data set [9], the clearance was determined as 16 mL/min/kg.

In the case of `COc1ccc(-c2ccc(CCC(=O)O)n2-c2ccc(C(N)=O)cc2F)cc1`, the 50% inhibitory concentration (IC50) in [1] turned out to be 240 nM.

Molecule `Cc1cc(C(N)=O)ccc1-n1c(CCC(=O)O)ccc1-c1ccc(Cl)cc1C(N)=O` showed an IC50 in data set [1] of 160 nM.

For `COc1ccc(-c2ccc(CCC(=O)O)n2-c2ccc(C(N)=O)cc2Cl)cc1`, the IC50 in [1] is 190 nM.

For `Cc1cc(C(N)=O)ccc1-n1c(CCC(=O)O)ccc1-c1ccc(C#N)cc1`, in data set [1], the IC50 was 563 nM. Besides, the bioavailability in [7] is 16.3%. For the same molecule, the clearance in data set [9] is 25.5 mL/min/kg.

`Oc1ccc(-n2c(Cc3nnn[nH]3)ccc2-c2ccc(Br)cc2)cc1` registered a 50% inhibitory concentration (IC50) in data set [1] of 4350 nM.

In [1], `Cc1cc(C(N)=O)ccc1-n1c(Cc2nnn[nH]2)ccc1-c1ccc(Br)cc1` registered a 50% inhibitory concentration (IC50) of 560 nM.

For `COc1ccc(-c2ccc(CCC(=O)O)n2-c2ccc(C(N)=O)cc2C)cc1`, the result in the data set filed under Rattus norvegicus, with Mus musculus [3], in the data set with Mus musculus [4], in the data set on Mus musculus [5], in the data set on Mus musculus [6] and in the data set on Mus musculus [8] was Active. This molecule also registered a 50% inhibitory concentration (IC50) in [1] of 210 nM. The same molecule returned an NOAEL at 96 h in data set [2] of 50 mg/kg.

For the molecule `COc1ccc(-c2ccc(CCC(=O)O)n2-c2ccc(C(N)=O)cc2C(F)(F)F)cc1`, the IC50 in [1] amounted to 450 nM.

In data set [1], `CCCOc1cc(Cl)ccc1-c1ccc(CCC(=O)O)n1-c1ccc(C(N)=O)cc1C` came in with an IC50 of 110 nM.

As to `COc1ccc(-c2ccc(CCC(=O)O)n2-c2ccc(C(N)=O)cc2)cc1`, the IC50 in [1] was determined as 460 nM.

As to `Cc1cc(C(N)=O)ccc1-n1c(CCC(=O)O)ccc1-c1ccc(O)cc1`, half-maximal inhibition in [1] (IC50) was put at 160 nM.

In turn, `Cc1cc(C(N)=O)ccc1-n1c(CCC(=O)O)ccc1-c1ccc(Cl)cc1NC=O` yielded an IC50 in [1] of 580 nM.

In data set [1], `Cc1cc(C(N)=O)ccc1-n1c(CCC(=O)O)ccc1-c1ccc(F)cc1` registered an IC50 of 500 nM.

Molecule `Cc1cc(C(N)=O)ccc1-n1c(CCC(=O)O)ccc1-c1ccc(Cl)cc1F` yielded an IC50 in data set [1] of 120 nM.

Consider `Cc1cc(C(N)=O)ccc1-n1c(CCC(=O)O)ccc1-c1ccc(Cl)cc1O`, for which the outcome in the data set listed under Rattus norvegicus, in the data set with Mus musculus [3], in the data set with Mus musculus [4], in the data set on Mus musculus [5], in the data set on Mus musculus [6] and in the data set with Mus musculus [8] was Active. The molecule also displayed a half-maximal inhibitory concentration (IC50) in [1] of 55 nM. In data set [7], this molecule gave a bioavailability of 2.72%. In data set [9], this molecule showed a clearance of 33.4 mL/min/kg.

In [1], `COc1cc(Br)ccc1-c1ccc(CCC(=O)O)n1-c1ccc(C(N)=O)cc1C` displayed an IC50 of 96 nM. The molecule further registered a bioavailability in [7] of 21.8%. The molecule also registered a clearance in data set [9] of 22.4 mL/min/kg.

The inhibition is the percentage by which the read-out fell short of the control. For the molecule `Cc1cc(C(N)=O)ccc1-n1c(CCC(=O)O)ccc1-c1ccc(-n2ccnc2)cc1` [N6022], the outcome in the data set on Mus musculus [10], in the data set with Mus musculus [12], in the data set on Mus musculus [5] and in the data set on Mus musculus [6] was Active. The Activity entry with Mus musculus [11] was “Dose-dependent effect”; in the data set with Salmonella typhimurium, “Non-toxic”; in the data set on Mus musculus [14] it was “tde”. In data set [13], this molecule returned an INH above 100 µM. In [1], this molecule came in with an IC50 of 20 nM. Also, the no-observed-adverse-effect level (NOAEL) at 96 h in data set [2] was 30 mg/kg; in data set [15], 100 mg/kg. Also, the inhibition in the data set listed under Homo sapiens came out at 66%.

Molecule `Oc1ccc(-n2c(CCc3nnn[nH]3)ccc2-c2ccc(Br)cc2)cc1` showed an IC50 in data set [1] of 450 nM.

Molecule `Cc1cc(C(N)=O)ccc1-n1c(CCC(=O)O)ccc1-c1ccc(Cl)cc1Cl` gave an IC50 in [1] of 160 nM.

In data set [1], `Cc1cc(C(N)=O)ccc1-n1c(CCC(=O)O)ccc1-c1ccccc1` yielded an IC50 of 360 nM. The molecule further yielded a bioavailability in data set [7] of 46.8%. The molecule further yielded a clearance in data set [9] of 11.8 mL/min/kg.
